This passage reports EC50, CC50 and IC50 results from ChEMBL document CHEMBL1132112, “Novel modifications in the alkenyldiarylmethane (ADAM) series of non-nucleoside reverse transcriptase inhibitors” (J Med Chem, 1999).

Assay [1] has as its system CEM-SS. Put plainly: 50% inhibitory concentration for cytopathicity of HIV-1 RF in CEM-SS cells. It counts as functional, cell-based. Particulars: Homo sapiens; call rule not given here. In outline: (§1)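 CEM-SS cells infected with HIV-1 RF; drug-induced protection from viral cytopathic effect read by XTT, as percent of uninfected drug-free control. EC50 is the concentration giving 50% protection. Triplicate wells on each plate, two sister plates; the plate EC50s (each a triplicate average) were averaged. XTT results were confirmed by supernatant RT and p24 levels. NA means no inhibition up to the concentration cytotoxic to uninfected cells.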
For orientation: Damage to the host cells serves as the signal in cytopathic effect assays.

The next assay has as its system CCRF-CEM. Nature of the assay: Concentration inhibiting 50% of mock-infected CEM cells. Particulars: Homo sapiens. It counts as functional. An outline of the steps: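 Uninfected (mock-infected) CEM-SS cultures exposed to drug. Viability by XTT, expressed as percent of drug-free control. CC50 is the concentration causing 50% cell death. Triplicates on each plate, two sister plates averaged.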

Assay [2] deals with T1, Human immunodeficiency virus type 1 reverse transcriptase (Human immunodeficiency virus 1, UniProt Q72547). Put plainly: Inhibition of HIV-1 Reverse transcriptase using poly-(ra)-oligo(dt) as the template primer; NI=No inhibition. In outline:
(§2)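 Purified p66/51 HIV-1 reverse transcriptase. Inhibition read as incorporation of [32P]-TTP into poly(rA)·oligo(dT) or of [32P]GTP into poly(rC)·oligo(dG) homopolymer template-primer. IC50 taken as concentration giving 50% inhibition.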

The test system of assay [3] is CEM-SS. Put plainly: 50% inhibitory concentration for cytopathicity of HIV-1 RF in CEM-SS cells; NA=Not active (EC50 uM). It counts as functional, cell-based, Homo sapiens. In outline: as §1
The target of assay [4] is T1, Human immunodeficiency virus type 1 reverse transcriptase. Nature of the assay: Inhibition of HIV-1 Reverse transcriptase using poly-(rc)-oligo(dg) as the template primer; NI=No inhibition. In outline:
as §2

For assay [5] the target is unchanged. Put plainly: Inhibition of HIV-1 Reverse transcriptase using poly-(ra)-oligo(dt) as the template primer; no inhibition. An outline of the steps:
as §2

pEC50: −log10 of the molar value.

A word on the pEC50: it is −log10 of the EC50, conventionally taken in molar units. A high value points to a small EC50. The term CC50 denotes the concentration giving 50% cytotoxicity. With `COC(=O)c1cc(C(=CCCCCCl)c2cc(Cl)c(OC)c(C(=O)OC)c2)cc(Cl)c1OC`, the pEC50 in the assay with CEM-SS [1] is 4.30. Further, in the assay on CCRF-CEM, the CC50 is > 316 µM. Also, the IC50 result in assay [2] is on record as “Not Active”.

For the molecule `CCC1(CCCC=C(c2cc(Cl)c(OC)c(C(=O)OC)c2)c2cc(Cl)c(OC)c(C(=O)OC)c2)OCCO1`, the EC50 entry in the assay on CEM-SS [3] is “Not Active”. The molecule further showed a CC50 in the assay with CCRF-CEM of 19.9 µM. Besides, the IC50 entry in assay [4] and in assay [5] was “Not Active” in each case.
